Data set [1] is described as follows: Inhibition of anti-human CD3/CD28/mAbs-stimulated human T-lymphocutes proliferation after 72 hrs by CFSE staining based flow cytometric analysis. Format: functional, tissue-based. The settings on record: T-cell. Summed up:
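PBMC from healthy donor venous blood, density-gradient isolated; 5 × 10^6 cells/mL labelled with CFSE (1:1000 of 5 mM stock), 10 min at 37 °C, washed. Stimulated with anti-CD3 (OKT3) and anti-CD28 (28.6), each 100 ng/mL, with peptide at 1–30 μM for 72 h at 37 °C, 5% CO2. Division read by flow cytometry, normalised to stimulated untreated cells (100%); four independent experiments.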

Data set [2] can be described thus: Cytotoxicity against human HT-29 cells assessed as reduction in cell viability measured after 48 hrs by MTT assay. In kind it is cell-based. The method in brief: (§1)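 Cells seeded at 5.0 × 10^3 per well; medium was refreshed the day after plating, then peptides were added at final 0.78–100 μM, with 0.1% (v/v) Triton X-100 as positive control. Incubation was 48 h, then MTT (5 mg/mL in PBS) for 3 h. Formazan was dissolved in DMSO and read at 600 nm. Triplicate experiments; CC50 from log(inhibitor) vs normalized response (variable slope) fit.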

A short description of data set [3]: Cytotoxicity against HUVEC assessed as reduction in cell viability measured after 48 hrs by MTT assay. In kind it is cell-based. The following applies: human. Summed up:
as §1

Data set [4] in a line: Hemolytic activity against human RBC assessed as concentration required to cause 50% hemolysis measured after 1 hr. In kind it is cell-based, Erythrocyte. The settings on record: red blood cells (erythrocytes), read-out: CC50. Summed up:
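Donor human red blood cells were washed in PBS and diluted to 0.25% (v/v). Peptides were serially diluted from water to eight concentrations, 0.187–24 μM. Incubation was 1 h at 37 °C; PBS served as negative control and 1% Triton-X as positive control. Supernatant absorbance was read at 415 nm. CC50 (50% lysis) from log(agonist) vs response (variable slope) fit; n = 3.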

A further data set relates to T-cell line. Description: Immunosuppressive activity in anti-CD3/anti-CD28-stimulated human T-lymphocytes assessed as inhibition of cell proliferation after 72 hrs by CFSE staining based flow cytometric analysis. Format: functional. The method in brief:
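Donor PBMC were isolated on a density gradient and CFSE-stained for 10 min at 37 °C. Cells were stimulated with anti-CD3 (OKT3) and anti-CD28 mAbs, 100 ng/mL each, and exposed to peptides at 1–30 μM for 72 h at 37 °C, 5% CO2. Division was read by flow cytometry and normalized to stimulated untreated cells (100%). Four independent experiments, mean ± SD.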

Molecules are shown by their SMILES. Positions of bridges follow the written chain, without caps; N, C: chain ends. Residues, ends and D or L forms follow the SMILES beside them.

`CC(C)C[C@@H]1NC(=O)CNC(=O)[C@H](CC(N)=O)NC(=O)[C@H](CCCNC(=N)N)NC(=O)[C@H]([C@@H](C)O)NC(=O)[C@@H]2CSSC[C@@H]3NC(=O)[C@H]([C@@H](C)O)NC(=O)CNC(=O)CNC(=O)[C@H](C(C)C)NC(=O)[C@@H]4CSSC[C@H](NC(=O)[C@H]([C@@H](C)O)NC(=O)[C@H](CSSC[C@H](NC(=O)[C@H](C(C)C)NC(=O)[C@@H]5CCCN5C1=O)C(=O)NCC(=O)N[C@@H](CCC(=O)O)C(=O)N[C@@H]([C@@H](C)O)C(=O)N4)NC(=O)CNC(=O)[C@@H]1CCCN1C(=O)[C@H]([C@@H](C)O)NC(=O)[C@H](CC(N)=O)NC3=O)C(=O)N[C@@H](CO)C(=O)N[C@@H](Cc1c[nH]c3ccccc13)C(=O)N1CCC[C@H]1C(=O)N[C@@H](C(C)C)C(=O)N2` gave an IC50 in data set [1] of 1900 nM. In addition, the CC50 at 48 h is more than 10 µM in data set [2] and 5.1 µM in data set [3].
For the molecule `CC(C)C[C@@H]1NC(=O)CNC(=O)[C@H](CC(N)=O)NC(=O)[C@H](CCCNC(=N)N)NC(=O)[C@H](CCCCN)NC(=O)[C@@H]2CSSC[C@@H]3NC(=O)[C@H](CO)NC(=O)CNC(=O)[C@H]([C@@H](C)O)NC(=O)[C@H](C(C)C)NC(=O)[C@@H]4CSSC[C@H](NC(=O)[C@H](CO)NC(=O)[C@H](CSSC[C@H](NC(=O)[C@H](C(C)C)NC(=O)[C@@H]5CCCN5C1=O)C(=O)NCC(=O)N[C@@H](CCC(=O)O)C(=O)N[C@@H]([C@@H](C)O)C(=O)N4)NC(=O)CNC(=O)[C@@H]1CCCN1C(=O)[C@H]([C@@H](C)O)NC(=O)[C@H](Cc1ccc(O)cc1)NC3=O)C(=O)N[C@@H](CO)C(=O)N[C@@H](Cc1c[nH]c3ccccc13)C(=O)N1CCC[C@H]1C(=O)N[C@@H](C(C)C)C(=O)N2`, the CC50 at 48 h in data set [2] was 5.6 µM; in data set [3] it was more than 10 µM. Besides, the HC50 at 1 h in data set [4] worked out at 51.7 µM.
`CC[C@H](C)[C@@H]1NC(=O)[C@@H]2CCCN2C(=O)[C@H](Cc2c[nH]c3ccccc23)NC(=O)[C@H](C)NC(=O)[C@@H]2CSSC[C@@H]3NC(=O)[C@H]([C@@H](C)O)NC(=O)[C@H](CCC(=O)O)NC(=O)CNC(=O)[C@@H]4CSSC[C@H](NC(=O)CNC(=O)[C@@H]5CCCN5C(=O)[C@H]([C@@H](C)O)NC(=O)[C@H](CC(N)=O)NC(=O)[C@H](CSSC[C@H](NC1=O)C(=O)N[C@@H]([C@@H](C)O)C(=O)N[C@@H](CCCNC(=N)N)C(=O)N[C@@H](CC(N)=O)C(=O)NCC(=O)N[C@@H](CC(C)C)C(=O)N1CCC[C@H]1C(=O)N[C@@H](C(C)C)C(=O)N4)NC(=O)[C@H]([C@@H](C)O)NC(=O)CNC(=O)CNC(=O)[C@H](C(C)C)NC3=O)C(=O)N[C@@H](C(C)C)C(=O)N2`: the IC50 with T-cell line worked out at 1.6 µM. Besides, the cytotoxic concentration (CC50) at 48 h in data set [2] came out at 6.1 µM; in data set [3], 5.3 µM. Also, the HC50 at 1 h in data set [4] was determined as 33.5 µM.
Regarding `CC[C@H](C)[C@@H]1NC(=O)[C@@H]2CCCN2C(=O)[C@H](Cc2c[nH]c3ccccc23)NC(=O)[C@H](CO)NC(=O)[C@@H]2CSSC[C@@H]3NC(=O)[C@H]([C@@H](C)O)NC(=O)[C@H](CCC(=O)O)NC(=O)CNC(=O)[C@@H]4CSSC[C@H](NC(=O)CNC(=O)[C@@H]5CCCN5C(=O)[C@H]([C@@H](C)O)NC(=O)[C@H](CC(N)=O)NC(=O)[C@H](CSSC[C@H](NC1=O)C(=O)N[C@@H]([C@@H](C)O)C(=O)N[C@@H](CCCNC(=N)N)C(=O)N[C@@H](CC(N)=O)C(=O)NCC(=O)N[C@@H](CC(C)C)C(=O)N1CCC[C@H]1C(=O)N[C@@H](C(C)C)C(=O)N4)NC(=O)[C@H]([C@@H](C)O)NC(=O)CNC(=O)CNC(=O)[C@H](C(C)C)NC3=O)C(=O)N[C@@H](C(C)C)C(=O)N2`, in the data set with T-cell line, the IC50 came to 2.3 µM. In addition, the CC50 at 48 h is more than 10 µM in data set [2] and 7.5 µM in data set [3]. Further, the HC50 at 1 h in data set [4] is 14.6 µM.
Consider `CC(C)C[C@@H]1NC(=O)CNC(=O)[C@H](CC(N)=O)NC(=O)[C@H](CCCNC(=N)N)NC(=O)[C@H]([C@@H](C)O)NC(=O)[C@@H]2CSSC[C@@H]3NC(=O)[C@H]([C@@H](C)O)NC(=O)CNC(=O)CNC(=O)[C@H](C(C)C)NC(=O)[C@@H]4CSSC[C@H](NC(=O)[C@H](C(C)C)NC(=O)[C@H](CSSC[C@H](NC(=O)[C@H](C(C)C)NC(=O)[C@@H]5CCCN5C1=O)C(=O)NCC(=O)N[C@@H](CCC(=O)O)C(=O)N[C@@H]([C@@H](C)O)C(=O)N4)NC(=O)CNC(=O)[C@@H]1CCCN1C(=O)[C@H]([C@@H](C)O)NC(=O)[C@H](CC(N)=O)NC3=O)C(=O)N[C@@H](CO)C(=O)N[C@@H](Cc1c[nH]c3ccccc13)C(=O)N1CCC[C@H]1C(=O)N[C@@H](C(C)C)C(=O)N2`, for which the IC50 with T-cell line came to 4.5 µM. Besides, the figures for the CC50 at 48 h in data set [2] and in data set [3] were 5.5 µM and 5.2 µM, respectively. For the same molecule, in data set [4], the HC50 at 1 h was 39.5 µM.
On to `CC(C)C[C@@H]1NC(=O)CNC(=O)[C@H](CC(N)=O)NC(=O)[C@H](CCCNC(=N)N)NC(=O)[C@H]([C@@H](C)O)NC(=O)[C@@H]2CSSC[C@@H]3NC(=O)[C@H]([C@@H](C)O)NC(=O)CNC(=O)CNC(=O)[C@H](C(C)C)NC(=O)[C@@H]4CSSC[C@H](NC(=O)[C@H](CO)NC(=O)[C@H](CSSC[C@H](NC(=O)[C@H](C(C)C)NC(=O)[C@@H]5CCCN5C1=O)C(=O)NCC(=O)N[C@@H](CCC(=O)O)C(=O)N[C@@H]([C@@H](C)O)C(=O)N4)NC(=O)CNC(=O)[C@@H]1CCCN1C(=O)[C@H]([C@@H](C)O)NC(=O)[C@H](CC(N)=O)NC3=O)C(=O)N[C@@H](CO)C(=O)N[C@@H](Cc1c[nH]c3ccccc13)C(=O)N1CCC[C@H]1C(=O)N[C@@H](C(C)C)C(=O)N2`, for which the CC50 at 48 h in data set [2] was 7.3 µM; in data set [3] it was more than 10 µM. For the same molecule, the HC50 at 1 h in data set [4] is 49.6 µM.
As to `CC[C@H](C)[C@@H]1NC(=O)[C@@H]2CCCN2C(=O)[C@H](Cc2c[nH]c3ccccc23)NC(=O)[C@H](CO)NC(=O)[C@@H]2CSSC[C@@H]3NC(=O)[C@H]([C@@H](C)O)NC(=O)[C@H](CCC(=O)O)NC(=O)CNC(=O)[C@@H]4CSSC[C@H](NC(=O)CNC(=O)[C@@H]5CCCN5C(=O)[C@H]([C@@H](C)O)NC(=O)[C@H](CC(N)=O)NC(=O)[C@H](CSSC[C@H](NC1=O)C(=O)N[C@@H]([C@@H](C)O)C(=O)N[C@@H](CCCNC(=N)N)C(=O)N[C@@H](CC(N)=O)C(=O)NCC(=O)N[C@@H](CC(C)C)C(=O)N1CCC[C@H]1C(=O)N[C@@H]([C@@H](C)O)C(=O)N4)NC(=O)[C@H]([C@@H](C)O)NC(=O)CNC(=O)CNC(=O)[C@H](C(C)C)NC3=O)C(=O)N[C@@H](C(C)C)C(=O)N2` (cyclo(CGETCVGGTCNTPGCVCSWPICTRNGLPT); disulfide 1-15, 5-17, 10-22), in the data set with T-cell line, the IC50 worked out at 7.1 µM. The CC50 at 48 h in data set [2] was 8.4 µM; in data set [3], more than 10 µM. Besides, the HC50 at 1 h in data set [4] came out at 62.8 µM.

(Values after ChEMBL document CHEMBL4813935, “Cyclotides from Brazilian Palicourea sessilis and Their Effects on Human Lymphocytes” (J Nat Prod, 2021).)
